Source: ChEMBL document CHEMBL4004855, “Synthesis of hetero annulated isoxazolo-, pyrido- and pyrimido carbazoles: Screened for in vitro antitumor activity and structure activity relationships, a novel 2-amino-4-(3'-bromo-4'-methoxyphenyl)-8-chloro-11H-pyrimido[4,5-a]carbazole as an antitumor agent” (Eur J Med Chem, 2017)
Activity calls are given as the source filed them. The rule behind the calls is not given here.

How the values were obtained:
Assay type in all cases: functional, cell-based
[1] = tested on: A549; assay: Induction of apoptosis in human A549 cells assessed as chromatin condensation after 24 hrs by AO/EB-dual staining based fluorescent microscopic analysis
How it was run: (§1)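 Treated cells were collected, washed in PBS (pH 7.2), and stained with an AO/EtBr mixture (1:1; […] each in water) for 2 min. They were then washed twice with PBS and viewed by fluorescence microscopy at 400× with a 480 nm excitation filter. Green marks intact membranes; orange/red marks damaged membranes and condensed nuclei. Untreated cells served as control.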

[2] = tested on: MCF7; assay: Induction of morphological changes in human MCF7 cells assessed as membrane blebbing after 24 hrs by phase contrast microscopy
[3] = tested on: MCF7; assay: Induction of morphological changes in human MCF7 cells assessed as formation of floating cells after 24 hrs by phase contrast microscopy
[4] = tested on: MCF7; assay: Cytotoxicity against human MCF7 cells assessed as reduction in cell viability after 48 hrs by MTT assay; settings: for IC50: MCF7, 48 h
How it was run: (§2)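 Cells kept in DMEM with 10% FBS, glutamine, HEPES and antibiotics at 37°C, 5% CO2. Seeded at 1×10⁴ cells/well and grown 48 h to 75% confluence, then exposed to serially diluted compounds for 48 h. MTT added for 4 h at 37 °C, formazan dissolved in DMSO, OD read at 620 nm. Viability is given as % of control OD, and IC50 is read from the viability-versus-concentration plot. Three independent experiments in triplicate.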

[5] = tested on: A549; assay: Induction of morphological changes in human A549 cells assessed as cell shrinkage after 24 hrs by phase contrast microscopy
[6] = tested on: A549; assay: Cytotoxicity against human A549 cells assessed as reduction in cell viability after 48 hrs by MTT assay; settings: for IC50: A549, 48 h; how it was run: as §2
[7] = tested on: MCF7; assay: Induction of apoptosis in human MCF7 cells assessed as nuclear fragmentation after 24 hrs by DAPI-staining based fluorescence microscopic analysis
How it was run: (§3)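 Cells were grown on glass coverslips, treated for 24 h, fixed, and permeabilised with 0.2% Triton X-100 for 10 min at room temperature. They were then stained with DAPI for 3 min and examined by fluorescence microscopy for condensed chromatin and nuclear fragmentation. Untreated cells served as control.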

[8] = tested on: A549; assay: Induction of morphological changes in human A549 cells assessed as membrane blebbing after 24 hrs by phase contrast microscopy
[9] = tested on: MCF7; assay: Induction of apoptosis in human MCF7 cells assessed as chromatin condensation after 24 hrs by AO/EB-dual staining based fluorescent microscopic analysis; how it was run: as §1
[10] = tested on: A549; assay: Induction of morphological changes in human A549 cells assessed as formation of floating cells after 24 hrs by phase contrast microscopy
[11] = tested on: MCF7; assay: Induction of morphological changes in human MCF7 cells assessed as cell shrinkage after 24 hrs by phase contrast microscopy
[12] = tested on: A549; assay: Induction of apoptosis in human A549 cells assessed as nuclear fragmentation after 24 hrs by DAPI-staining based fluorescence microscopic analysis; how it was run: as §3

SMILES | Activity [1] | Activity [2] | Activity [3] | Activity [4] | IC50 [4] [µM] | Activity [5] | Activity [6] | IC50 [6] [µM] | Activity [7] | Activity [8] | Activity [9] | Activity [10] | Activity [11] | Activity [12]
CCOc1nc2c(c(-c3ccc(OC)c(Br)c3)c1C#N)CCc1c-2[nH]c2ccc(C)cc12 | Active | Dose-dependent effect | Dose-dependent effect | Dose-dependent effect | 25 | Dose-dependent effect | Dose-dependent effect | 29 | Active | Dose-dependent effect | inactive | Dose-dependent effect | Dose-dependent effect | –
COc1ccc(-c2onc3c2CCc2c-3[nH]c3ccc(C)cc23)cc1Br | Active | Dose-dependent effect | Dose-dependent effect | Dose-dependent effect | 21 | Dose-dependent effect | Dose-dependent effect | 28 | Active | Dose-dependent effect | inactive | Dose-dependent effect | Dose-dependent effect | Active
CCOc1nc2c(c(-c3ccc(OC)c(Br)c3)c1C#N)CCc1c-2[nH]c2ccccc12 | – | – | – | Dose-dependent effect | 35 | – | Dose-dependent effect | 37 | – | – | – | – | – | –
COc1ccc(-c2nc(N)nc3c2ccc2c4cccc(C)c4[nH]c23)cc1Br | – | – | – | Dose-dependent effect | 28 | – | Dose-dependent effect | 31 | – | – | – | – | – | –
COc1ccc(-c2nc(N)nc3c2ccc2c4cc(Cl)ccc4[nH]c23)cc1Br | Active | Dose-dependent effect | Dose-dependent effect | Dose-dependent effect | 20 | Dose-dependent effect | Dose-dependent effect | 25 | – | Dose-dependent effect | Active | Dose-dependent effect | Dose-dependent effect | inactive
CCOc1nc2c(c(-c3ccc(OC)c(Br)c3)c1C#N)CCc1c-2[nH]c2ccc(Cl)cc12 | – | Dose-dependent effect | Dose-dependent effect | Dose-dependent effect | 25 | Dose-dependent effect | Dose-dependent effect | 32 | – | Dose-dependent effect | Active | Dose-dependent effect | Dose-dependent effect | inactive
CCOc1nc2c(c(-c3ccc(OC)c(Br)c3)c1C#N)CCc1c-2[nH]c2c(C)cccc12 | – | – | – | Dose-dependent effect | 36 | – | Dose-dependent effect | 39 | – | – | – | – | – | –
COc1ccc(-c2nc(N)nc3c2ccc2c4ccccc4[nH]c23)cc1Br | – | – | – | Dose-dependent effect | 26 | – | Dose-dependent effect | 29 | – | – | – | – | – | –
COc1ccc(-c2onc3c2CCc2c-3[nH]c3c(C)cccc23)cc1Br | – | – | – | Dose-dependent effect | 32 | – | Dose-dependent effect | 35 | – | – | – | – | – | –
COc1ccc(-c2nc(N)nc3c2ccc2c4cc(C)ccc4[nH]c23)cc1Br | – | Dose-dependent effect | Dose-dependent effect | Dose-dependent effect | 22 | Dose-dependent effect | Dose-dependent effect | 24 | Active | Dose-dependent effect | inactive | Dose-dependent effect | Dose-dependent effect | Active
COc1ccc(-c2onc3c2CCc2c-3[nH]c3ccccc23)cc1Br | – | – | – | Dose-dependent effect | 31 | – | Dose-dependent effect | 33 | – | – | – | – | – | –
